# Measles CPE: compounds protecting cells from measles virus cytopathic effect, primary screen, measles RdRp inhibitor project, single point, MLSMR library, absorbance; Measles virus-infected cells, CPE protection; protection (pct of control), % at 4 µM; hit rate 1.5% among 140,000; AID 841, 2007; in the data active means protection mostly above about 24%, no sharp cut-off; inactive means mostly below about 26%
# Cav3 T inh: Cav3.2 calcium influx blockers – cell-based, Fluo-4 calcium fluorescence, FDSS, MLSMR library, primary screen. Voltage-dependent T-type calcium channel subunit alpha-1H (Homo sapiens), O95180. Cav3.2-expressing cells; active compounds read low. B-score at 10 µM. hit rate 4% among 100,000. AID 449739, 2010;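 active means single-dose well whose peak fluorescence ratio is a statistical outlier from its plate by either plate-standardised score or position-corrected B-score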
# Target sequence (O95180 whole entry, looked up): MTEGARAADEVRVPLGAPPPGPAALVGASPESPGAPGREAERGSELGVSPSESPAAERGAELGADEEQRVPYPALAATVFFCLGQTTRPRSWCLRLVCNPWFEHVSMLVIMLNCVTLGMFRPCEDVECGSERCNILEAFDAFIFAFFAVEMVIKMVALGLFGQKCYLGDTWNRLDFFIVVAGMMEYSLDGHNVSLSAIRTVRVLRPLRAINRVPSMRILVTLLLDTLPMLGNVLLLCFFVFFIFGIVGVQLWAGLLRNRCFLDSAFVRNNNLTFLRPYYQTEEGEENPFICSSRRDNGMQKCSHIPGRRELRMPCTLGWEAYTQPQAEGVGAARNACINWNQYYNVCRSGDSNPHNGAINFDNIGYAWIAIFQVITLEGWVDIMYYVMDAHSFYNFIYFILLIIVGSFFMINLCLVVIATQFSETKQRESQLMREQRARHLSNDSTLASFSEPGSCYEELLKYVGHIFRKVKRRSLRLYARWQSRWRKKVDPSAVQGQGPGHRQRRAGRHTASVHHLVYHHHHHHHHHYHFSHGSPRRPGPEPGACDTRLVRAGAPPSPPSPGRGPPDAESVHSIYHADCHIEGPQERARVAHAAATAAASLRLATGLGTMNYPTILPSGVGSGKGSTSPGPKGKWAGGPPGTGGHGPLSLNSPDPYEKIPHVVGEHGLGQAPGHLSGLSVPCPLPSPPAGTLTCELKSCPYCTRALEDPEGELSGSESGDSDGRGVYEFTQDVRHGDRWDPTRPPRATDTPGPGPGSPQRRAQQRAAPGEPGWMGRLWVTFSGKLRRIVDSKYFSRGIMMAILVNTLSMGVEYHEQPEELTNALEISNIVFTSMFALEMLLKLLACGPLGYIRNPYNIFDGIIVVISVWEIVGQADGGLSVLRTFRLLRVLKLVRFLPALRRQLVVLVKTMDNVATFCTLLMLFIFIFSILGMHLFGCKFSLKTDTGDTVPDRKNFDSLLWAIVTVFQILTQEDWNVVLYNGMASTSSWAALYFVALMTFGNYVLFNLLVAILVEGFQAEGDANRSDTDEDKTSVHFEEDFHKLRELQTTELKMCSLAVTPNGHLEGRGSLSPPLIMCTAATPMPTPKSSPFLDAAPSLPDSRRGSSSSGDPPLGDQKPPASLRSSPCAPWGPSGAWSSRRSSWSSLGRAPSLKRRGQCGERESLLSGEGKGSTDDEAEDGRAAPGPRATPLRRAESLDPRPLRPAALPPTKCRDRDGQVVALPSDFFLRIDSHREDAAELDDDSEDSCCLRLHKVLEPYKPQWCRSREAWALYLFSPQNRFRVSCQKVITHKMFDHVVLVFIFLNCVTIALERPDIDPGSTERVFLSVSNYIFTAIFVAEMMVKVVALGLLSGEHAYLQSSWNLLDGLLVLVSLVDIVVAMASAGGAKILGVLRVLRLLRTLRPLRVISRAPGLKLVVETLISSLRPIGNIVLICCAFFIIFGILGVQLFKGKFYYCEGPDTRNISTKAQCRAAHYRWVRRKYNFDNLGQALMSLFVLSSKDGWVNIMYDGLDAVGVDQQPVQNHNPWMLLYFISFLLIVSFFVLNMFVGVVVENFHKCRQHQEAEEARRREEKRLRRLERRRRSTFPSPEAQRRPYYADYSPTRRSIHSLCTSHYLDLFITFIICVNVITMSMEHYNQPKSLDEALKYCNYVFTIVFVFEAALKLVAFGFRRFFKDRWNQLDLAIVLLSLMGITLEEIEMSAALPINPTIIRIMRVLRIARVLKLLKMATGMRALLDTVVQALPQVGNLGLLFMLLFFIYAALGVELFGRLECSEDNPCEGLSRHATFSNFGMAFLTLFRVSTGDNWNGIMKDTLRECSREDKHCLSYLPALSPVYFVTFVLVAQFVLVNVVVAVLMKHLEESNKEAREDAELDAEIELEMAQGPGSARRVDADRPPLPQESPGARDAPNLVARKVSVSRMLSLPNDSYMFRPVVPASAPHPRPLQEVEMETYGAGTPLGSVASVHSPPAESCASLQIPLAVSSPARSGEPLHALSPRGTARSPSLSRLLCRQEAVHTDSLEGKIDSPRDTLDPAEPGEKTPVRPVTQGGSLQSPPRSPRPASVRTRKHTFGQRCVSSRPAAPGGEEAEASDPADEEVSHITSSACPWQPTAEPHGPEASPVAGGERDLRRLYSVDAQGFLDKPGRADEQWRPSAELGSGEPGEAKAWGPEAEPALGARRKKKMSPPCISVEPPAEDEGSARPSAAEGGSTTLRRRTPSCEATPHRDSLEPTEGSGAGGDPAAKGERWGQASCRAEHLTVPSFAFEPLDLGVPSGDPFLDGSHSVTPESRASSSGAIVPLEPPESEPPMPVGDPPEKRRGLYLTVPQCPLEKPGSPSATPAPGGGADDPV
# hDAT+cocaine: changed hDAT dopamine uptake under cocaine IC80, either direction, primary screen, cocaine antagonist project, cell-based, LLC-PK1 hDAT, [14C]-dopamine uptake, MLSMR; Sodium-dependent dopamine transporter (Homo sapiens), Q01959; LLC-PK1 hDAT cells, [14C]-dopamine uptake with cocaine IC80; actives deviate in either direction; B-score at 10 µM; hit rate 1.3% among 110,000; AID 449768, 2010;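 active means Z score or B-score, a plate-position-corrected score, falls beyond the plate's 99.7% confidence bounds, in either direction; inactive means both scores lie inside the 99.7% bounds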;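 further: scored against the spread of the other compound wells on the same plate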
# Phagocytosis inh: inhibitors of macrophage phagocytosis, primary screen, imaging, J774A.1 cells, IgG beads; J774A.1 macrophage IgG-bead phagocytosis; inhibition, % at 5 µM; hit rate 0.07% among 110,000; AID 1029, 2008;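 active means inhibition above the mean of the plate negative controls plus 5 SD, cut at about 13% in these data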;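 further: phagocytic index as fraction of beads internalized from green versus red external bead signal; plate controls were DMSO negative control for no effect and cytochalasin-D positive control for full effect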
# PTK2B oligo ant: antagonists of Pyk2 self-association, primary screen, Q293 cells, FERM NanoBiT luminescence, HTS; hit rate 0.83% among 99,000; active compounds read low; z-score (the deposit names both 25 µM and 10 µM); Protein-tyrosine kinase 2-beta (Homo sapiens), Q14289; AID 1347419, 2020;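 active means Z-score of -3 or lower, scaled per plate to the spread of control and sample wells; inactive means z-score above -3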;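 further: negative z-score means lost luminescence so less FERM oligomerization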
# HIV Rev-RRE inh: HIV-1 Rev-RRE binding inhibitors, primary screen, biochemical, FRET, protein-RNA interaction; P05866; Rev peptide-RRE RNA binding; inhibition, % at 8 µM; hit rate 0.79% among 97,000;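 active means inhibition above the screen-wide mean plus 3 SD, cut at about 35% in these data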;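 further: 0% = median DMSO wells and 100% = median Neomycin B control wells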
#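 Test system: Cy5-tagged RRE RNA duplex with fluorescein-tagged Rev peptide | Read-out: % inhibition of FRET ratio versus controls | Probe or stimulus: Labelled Rev peptide | Incubation: 5 min RNA-compound premix plus 15 min binding step, 25 °C | Technique: FRET fluorescence readout | Benchmarks: DMSO low control, neomycin B high control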
# An asterisk follows results filed as active; x = not tested or not shown; [ ] = another dose, or the depositor's remark. Shown are actives, neighbours in structure and some others; about 5.9% of the full set was active somewhere.
SMILES,Measles CPE,Cav3 T inh,hDAT+cocaine,Phagocytosis inh,PTK2B oligo ant,HIV Rev-RRE inh
CCOC(=O)CSc1nnc(-c2ccc(Cl)cc2Cl)o1,41.7*,-0.0677,-0.621,-1.2,0.44,1.6
CCOC(=O)C1=C(CSc2nc(-c3ccccc3)ccc2C#N)OC(N)=C(C#N)C1c1ccccc1 (stereo not given),6.3,x,-0.345,-1.1,-0.46,27.5
CCOC(=O)Cc1csc(NC(=O)CSc2ncnc3c2cnn3-c2ccccc2Cl)n1,20.8,-6.24*,1.04,-0.8,-2.29,8.5
O=S(=O)(/N=C(/Nc1ccc(F)c(F)c1F)c1ccccc1)c1ccccc1,4.2,x,x,-4.7,x,x
CN(c1ccccc1)S(=O)(=O)c1cccc(C(=O)OCC(=O)NCc2ccc3c(c2)OCO3)c1,12.2,x,x,-6.6,x,x
OCCNc1cc(-n2nc(-c3ccccc3)cc2-c2ccccc2)ncn1,7.5,-1.63,3.71*,-0.6,-1.65,7.1
O=C(NC1CCCCC1)c1sc(N2CCOCC2)nc1-c1ccccc1,5.0,x,x,7.2,x,x
CC(CC(=O)Nc1ccc(C(N)=O)cc1)c1ccccc1 (stereo not given),29.1*,x,x,-0.1,x,x
C=CCOc1ccc(CNc2ccc(NC(=O)CCC)cc2)cc1OCC,8.4,x,x,-6.8,x,x
CC(C)Cn1c(N)c(C(=O)COC(=O)c2cc(-c3ccccc3)nc3ccccc23)c(=O)n(C)c1=O,16.2,-1.18,2.47*,x,x,x
Cc1ccc(C(=O)N2CCC3(CC2)Oc2ccc(F)cc2C(=O)C32CC(c3ccccc3)=NO2)s1 (stereo not given),x,-1.53,-0.284,x,x,x
Cc1cc(=O)n2nc(-c3ccccc3)sc2n1,x,-0.237,-2.68*,-0.3,0.02,5.4
CC(C)(C)c1ccc(C(O)CCCN2CCC(C(O)(c3ccccc3)c3ccccc3)CC2)cc1 (stereo not given),8.4,-4.77*,-0.795,x,x,x
COc1ccc(NC(=O)C2=C(C)C(=O)OC23CCC(C)CC3)c(OC)c1 (stereo not given),2.7,0.0307,0.571,-0.4,x,x
CCC(C)Nc1nc(OC(C(F)(F)F)C(F)(F)F)nc(OC(C(F)(F)F)C(F)(F)F)n1 (stereo not given),7.5,-2.44,3.21*,x,-0.08,21.0
CCC(C)N=Cc1c(NCc2ccco2)nc2c(C)cccn2c1=O (stereo not given),-0.4,0.396,-0.0165,3.2,0.02,9.0
COc1ccc(CN(C(=O)CSc2nnc(-c3c[nH]c4ccccc34)o2)c2ccc(F)cc2)cc1OC,3.9,-0.124,-0.82,x,-4.2*,-0.4
CCCNC(=O)CN(CCc1ccccc1)S(C)(=O)=O,3.8,0.578,-0.561,0.4,2.64,5.7
CN1CCc2nc(SCC(=O)Nc3ccc(OC(F)(F)F)cc3)c(C#N)c(-c3cccs3)c2C1,27.9,x,x,6.5,-1.34,x
CNC(=S)N(Cc1ccc2c(c1)OCO2)C1CC(=O)N(c2ccc(F)cc2)C1=O (stereo not given),4.7,-3.96*,-0.58,-1.3,-0.19,2.3
COc1cccc(NC(=S)N2CCN(C/C=C/c3ccccc3)CC2)c1,14.6,-4.91*,0.848,x,-0.05,-2.5
O=C(CNC(=O)c1ccc(S(=O)(=O)N2CCCC2)cc1)N/N=C/c1ccc(Cl)cc1Cl,7.1,x,x,-8.3,x,x
CC12CCC(C(=O)N3CCN(C(c4ccccc4)c4ccccc4)CC3)(OC1=O)C2(C)C (stereo not given),34.2*,0.0363,-0.188,-0.6,-1.22,-7.2
O=C(N/N=C1/CC2C=CCC12)c1ccco1 (stereo not given),7.6,x,x,x,x,x
CCCOC(=O)CSc1nnc(-c2ccc(Cl)cc2Cl)o1,2.8,-0.0587,-0.0778,-1.6,1.88,9.5
SMILES,Measles CPE,Cav3 T inh,hDAT+cocaine,Phagocytosis inh,PTK2B oligo ant,HIV Rev-RRE inh
Cc1cccn2c(=O)c(C=NCc3ccccc3)c(NCCO)nc12,9.4,0.197,1.79,-2.5,0.12,4.8
CCOC1(C(F)(F)F)NC(=O)N(Cc2ccc(OC)cc2)C1=O (stereo not given),34.1*,-0.359,-0.536,-0.3,-0.72,-0.9
Cc1ccc2nsnc2c1S(=O)(=O)N1CCN(Cc2ccc3c(c2)OCO3)CC1,23.9,0.0713,5.41*,0.7,-1.41,6.7
CCCCN(CC)CCNC(=O)CN1C(=O)COc2ccc(S(=O)(=O)N3CCCC3)cc21,7.4,x,x,2.5,x,x
O=C(CSc1nc2ccccc2c(=O)n1Cc1ccco1)N1CCCCCC1,45.2*,-2.4,-0.782,3.3,-1.01,8.4
CC(C)CCn1c(=O)c2ccccc2n2c(CN(C)Cc3ccccc3)nnc12,26.6,-0.646,-8.56*,2.3,-1.56,3.5
COc1ccc(NC(=O)NCCN2CCc3ccccc3C2)cc1,15.7,0.0519,0.0326,x,0.16,-1.2
O=C(C1CCCN(S(=O)(=O)c2ccc(F)cc2)C1)N(Cc1cccs1)C1CC1 (stereo not given),49.0*,-4.08*,0.271,-1.2,-0.73,x
O=C(CCCc1ccccc1)NCCN1CCOCC1,10.8,0.323,-0.64,-0.8,0.27,2.8
COC(=O)Oc1ccc(/C=N/NC(=O)CSCc2ccccc2Br)cc1OC,11.1,-1.15,1.25,0.3,-0.49,14.2
O=C(O)c1ccccc1SCC(=O)N1CCCCC1,39.7*,0.202,-1.7,0.2,-0.21,3.1
CC(=O)Nc1ccc(S(=O)(=O)N2CCN(c3nc(NC4CCCC4)c4ccccc4n3)CC2)cc1,3.0,0.0656,1.44,x,-3.01*,12.4
CCCCC(=O)Nc1ccc(NC(=S)NC(=O)c2cccs2)cc1OC,7.8,x,x,-1.3,x,x
O=C(COC(=O)c1cccnc1Cl)NCc1ccc2c(c1)OCO2,33.2*,x,x,-4.0,x,x
Cc1ccc(OCc2nc(-c3ccccn3)no2)c(Br)c1,22.5,-2.87,1.36,-0.1,-0.34,6.1
COc1cccc(NC(=O)CSc2nc3c(oc4ccccc43)c(=O)[nH]2)c1,16.5,x,x,-4.9,x,x
Cc1cc(C)n(C(=O)c2cccc(S(=O)(=O)N3CCOCC3)c2)n1,14.8,x,-8.32*,-0.2,-0.34,3.2
Cc1ccc2[nH]c(=O)c(N3CCOCC3)c(-c3ccccc3)c2c1,77.6*,-0.918,1.42,-0.5,-0.68,3.4
CCn1c(SCC(=O)Nc2nc3ccc(C)cc3s2)nc2c(c1=O)SC(C)C2 (stereo not given),6.1,-0.457,1.1,x,-3.56*,-1.9
Cc1ccc(C)c(-n2nnnc2SCC(=O)NCCC2=CCCCC2)c1,5.1,-6.96*,0.11,-0.6,-0.44,3.5
CCOC(=O)NC(=O)/C(C#N)=N\Nc1ccc(Cl)cc1,1.9,-5.09*,0.019,0.3,2.43,-2.0
Cn1c(Cc2cccs2)nnc1SCC(=O)N1CCCc2ccccc21,10.5,0.783,-0.23,-0.6,0.02,-1.7
Nc1nc(-c2ccccc2)nc2sc3c(c12)CCCC3,5.4,x,x,x,x,x
O=C1c2[nH]nc(-c3ccccc3O)c2C(c2ccccc2)N1Cc1ccco1 (stereo not given),5.8,-3.44,0.821,-0.7,-1.58,12.4

# High-throughput results: PubChem, several laboratories
